ChEMBL document CHEMBL1154114, “7-((4-Substituted)piperazin-1-yl) derivatives of ciprofloxacin: synthesis and in vitro biological evaluation as potential antitumor agents” (Bioorg Med Chem, 2009)
Values belong to the molecule of their own block, whether it stands above or below them.

How the values were obtained:
[1] = Inhibition of human RPMI8226/S cell proliferation; assay type: functional, cell-based
[2] = target: DNA topoisomerase 2-alpha (Homo sapiens) (UniProt P11388); experiment: Inhibition of human topoisomerase 2 assessed as conversion of catenated to decatenated form of kDNA
DNA topoisomerase 2-alpha (Homo sapiens), sequence (P11388 whole entry): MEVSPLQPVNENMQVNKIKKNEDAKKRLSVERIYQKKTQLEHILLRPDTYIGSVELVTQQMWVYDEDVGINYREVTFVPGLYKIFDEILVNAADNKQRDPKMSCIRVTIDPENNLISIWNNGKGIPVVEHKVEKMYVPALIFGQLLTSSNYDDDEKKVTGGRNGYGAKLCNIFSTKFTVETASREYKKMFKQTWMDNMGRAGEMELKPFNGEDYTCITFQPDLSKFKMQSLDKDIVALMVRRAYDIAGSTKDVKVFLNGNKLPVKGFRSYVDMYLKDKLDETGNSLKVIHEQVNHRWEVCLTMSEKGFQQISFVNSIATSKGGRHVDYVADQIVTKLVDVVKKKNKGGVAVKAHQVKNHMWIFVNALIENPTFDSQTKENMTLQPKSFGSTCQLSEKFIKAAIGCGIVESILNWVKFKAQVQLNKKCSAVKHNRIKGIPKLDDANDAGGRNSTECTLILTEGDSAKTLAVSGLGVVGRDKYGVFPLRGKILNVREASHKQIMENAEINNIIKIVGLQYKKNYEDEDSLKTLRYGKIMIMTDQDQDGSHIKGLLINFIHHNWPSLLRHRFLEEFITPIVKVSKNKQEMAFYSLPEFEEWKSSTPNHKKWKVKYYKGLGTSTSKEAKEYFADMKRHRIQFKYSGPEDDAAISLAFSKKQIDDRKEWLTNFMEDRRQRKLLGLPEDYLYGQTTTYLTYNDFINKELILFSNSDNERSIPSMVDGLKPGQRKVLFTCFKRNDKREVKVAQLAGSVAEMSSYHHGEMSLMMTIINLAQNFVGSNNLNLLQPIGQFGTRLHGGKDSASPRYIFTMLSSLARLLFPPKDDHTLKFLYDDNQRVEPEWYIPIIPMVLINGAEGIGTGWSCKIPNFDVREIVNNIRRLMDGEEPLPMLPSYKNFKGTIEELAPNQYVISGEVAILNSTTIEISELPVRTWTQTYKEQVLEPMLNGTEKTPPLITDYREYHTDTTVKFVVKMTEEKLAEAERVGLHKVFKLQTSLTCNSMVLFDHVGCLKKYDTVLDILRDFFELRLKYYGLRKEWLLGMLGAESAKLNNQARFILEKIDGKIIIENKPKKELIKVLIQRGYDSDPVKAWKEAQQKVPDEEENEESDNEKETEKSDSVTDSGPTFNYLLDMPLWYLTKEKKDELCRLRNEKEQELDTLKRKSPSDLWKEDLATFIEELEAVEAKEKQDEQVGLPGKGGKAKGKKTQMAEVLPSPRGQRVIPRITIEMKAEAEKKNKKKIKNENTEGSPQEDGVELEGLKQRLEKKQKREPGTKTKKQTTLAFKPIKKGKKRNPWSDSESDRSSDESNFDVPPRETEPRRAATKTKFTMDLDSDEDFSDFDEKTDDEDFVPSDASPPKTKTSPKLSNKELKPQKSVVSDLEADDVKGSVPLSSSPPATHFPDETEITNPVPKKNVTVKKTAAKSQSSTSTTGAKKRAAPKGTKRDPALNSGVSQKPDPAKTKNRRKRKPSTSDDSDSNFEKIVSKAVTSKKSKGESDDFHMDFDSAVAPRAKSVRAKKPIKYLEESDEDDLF

MCF7 [3] = experiment: Antitumor activity against human MCF7 cells after 3 days by MTT assay; assay type: functional, cell-based; conditions: MCF7, 72 h
A549 [4] = experiment: Antitumor activity against human A549 cells after 3 days by MTT assay; assay type: functional, cell-based; conditions: A549, 72 h
HT-29 [5] = experiment: Antitumor activity against human HT-29 cells after 3 days by MTT assay; assay type: functional, cell-based; conditions: HT-29, 72 h
MCF7 [6] = experiment: Inhibition of human MCF7 cell proliferation; assay type: functional, cell-based
HCT-8 = experiment: Antitumor activity against human HCT8 cells after 3 days by MTT assay; assay type: functional, cell-based; conditions: HCT-8, 72 h
DU-145 = experiment: Inhibition of human DU145 cell proliferation; assay type: functional, cell-based
HT-29 [7] = experiment: Inhibition of human HT-29 cell proliferation; assay type: functional, cell-based
[8] = Inhibition of human […] cell proliferation; assay type: functional, cell-based
[9] = target: DNA topoisomerase 2-alpha (Homo sapiens) (UniProt P11388); experiment: Inhibition of human topoisomerase 2-mediated DNA unwinding activity
P388 = experiment: Inhibition of mouse P388 cell proliferation; assay type: functional, cell-based
A549 [10] = experiment: Ratio of ciprofloxacin IC50 to compound IC50 for human A549 cells; assay type: functional
U373 MG = experiment: Ratio of ciprofloxacin IC50 to compound IC50 for human U373MG cells; assay type: functional, U-373MG ATCC
MCF7 [11] = experiment: Antitumor activity against human MCF7 cells after 5 days by MTT assay; assay type: functional, cell-based; conditions: MCF7, 120 h
How it was run: (§1)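 Five human cancer lines (prostate PC-3, glioblastoma U373-MG, colorectal LoVo, NSCLC A549, breast MCF-7) plated at 10⁴ to 3×10⁴ cells/mL depending on cell type, allowed 24 h to attach, then cultured 120 h with or without drug at nine concentrations. MTT reduction to formazan read at 570 nm (reference 630 nm).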

A549 [12] = experiment: Antitumor activity against human A549 cells after 5 days by MTT assay; assay type: functional, cell-based; conditions: A549, 120 h; how it was run: as §1
PC-3 [13] = experiment: Ratio of ciprofloxacin IC50 to compound IC50 for human PC3 cells; assay type: functional
[14] = Toxicity in ip dosed B6D2F1 mouse assessed as maximum tolerated dose after 28 days; assay type: organism-based; conditions: in vivo
How it was run: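 Healthy mice, three per group, each given a single ip dose and observed for up to 28 days. The MTD index is the highest single dose given without causing any deaths in the group.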

[15] = Antitumor activity against human U373MG cells after 5 days by MTT assay; assay type: functional, cell-based, U-373MG ATCC; conditions: U373 MG, 120 h; how it was run: as §1
[16] = Stability in phosphate buffer of pH 7.4 after 6 days; assay type: physicochemical; conditions: read-out: Stability
How it was run: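 Compound dissolved at 1 mM in DMSO, diluted with phosphate buffer pH 7.4 to 1 mL, incubated sealed at 37 °C for 6 days. A t0 aliquot was held at 4 °C. HPLC with 280 nm detection and duplicate injections, with expected degradation products as references. Stability is taken as compound peak area over (compound + degradation product) peak area.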

LoVo [17] = experiment: Ratio of ciprofloxacin IC50 to compound IC50 for human LoVo cells; assay type: functional
PC-3 [18] = experiment: Antitumor activity against human PC3 cells after 5 days by MTT assay; assay type: functional, cell-based; conditions: PC-3, 120 h; how it was run: as §1
MCF7 [19] = experiment: Ratio of ciprofloxacin IC50 to compound IC50 for human MCF7 cells; assay type: functional
LoVo [20] = experiment: Antitumor activity against human LoVo cells after 5 days by MTT assay; assay type: functional, cell-based; conditions: 120 h; how it was run: as §1
NCI-H460 [21] = experiment: Inhibition of human NCI-H460 cell proliferation by sulphorodhamine B assay; assay type: functional, cell-based
[22] = target: DNA topoisomerase 2-alpha (Homo sapiens) (UniProt P11388); experiment: Inhibition of topoisomerase 2-mediated DNA relaxation activity in human HeLa cells by Oomori method; assay type: cell-based
A-431 = experiment: Inhibition of human A431 cell proliferation by MTT assay; assay type: functional, cell-based
MC3T3-E1 = experiment: Inhibition of mouse MC3T3-E1 cell proliferation after 48 to 72 hrs; assay type: functional, cell-based
SW480 = experiment: Inhibition of human SW480 cell proliferation by MTT assay; assay type: functional, cell-based
EJ = experiment: Inhibition of human EJ cell proliferation by MTT assay; assay type: functional, cell-based
NCI-H460 [23] = experiment: Induction of apoptosis in human NCI-H460 cells at 120 uM by sulphorodhamine B assay; assay type: functional
MCF7 [24] = experiment: Inhibition of human MCF7 cell proliferation by MTT assay; assay type: functional, cell-based
MCF7 [25] = experiment: Inhibition of human MCF7 cell proliferation after 5 days by MTT assay; assay type: functional, cell-based; conditions: MCF7, 120 h; how it was run: as §1
SK-MEL = experiment: Inhibition of human SK-MEL cell proliferation by MTT assay; assay type: functional, cell-based
V79 = experiment: Inhibition of chinese hamster V79 cell proliferation assessed as bromodeoxyuridine incorporation during DNA synthesis after 48 hrs by ELISA; conditions: Cricetulus griseus, V79, 48 h
K562 = experiment: Inhibition of human K562 cell proliferation by sulphorodhamine B assay; assay type: functional, cell-based
KB = experiment: Inhibition of human KB cell proliferation by MTT assay; assay type: functional, cell-based
[26] = Inhibition of mouse NIH/3T3 cell proliferation by MTT assay; assay type: cell-based; conditions: NIH3T3
HeLa [27] = experiment: Inhibition of human HeLa cell proliferation; assay type: functional, cell-based
MG-63 = experiment: Inhibition of human MG63 cell proliferation assessed as bromodeoxyuridine incorporation during DNA synthesis after 48 hrs by ELISA; assay type: functional, cell-based; conditions: MG-63, 48 h
HeLa [28] = experiment: Inhibition of human HeLa cell proliferation assessed as bromodeoxyuridine incorporation during DNA synthesis after 48 hrs by ELISA; assay type: functional, cell-based
G-quadruplex DNA = experiment: Interaction with G-quadruplex DNA assessed by polymerase stop assay
B16 = experiment: Inhibition of mouse B16 cell proliferation; assay type: functional, cell-based
[29] = Inhibition of human MDA231 cell proliferation; assay type: functional, cell-based; conditions: MDA-MB-231
NCI-H226 = experiment: Inhibition of human NCI-H226 cell proliferation; assay type: functional, cell-based

SMILES: NC1CCN(c2c(F)cc3c(=O)c(C(=O)O)cn4c3c2Oc2ccccc2-4)C1 (configuration not stated)
IC50 [1]: 0.3 µM
Activity [2]: 0.5 µM
IC50 (MCF7 [3]): 0.8 µM
IC50 (A549 [4]): 1.3 µM
IC50 (HT-29 [5]): 0.5 µM
IC50 (MCF7 [6]): 0.7 µM
IC50 (HCT-8): 0.3 µM
IC50 (DU-145): 0.2 µM
IC50 (HT-29 [7]): 0.2 µM
IC50 [8]: 0.7 µM
Activity [9]: 50 µM
IC50 (P388): 0.05 µM

SMILES: CC(C)(C)OC(=O)N1CCN(c2cc3c(cc2F)c(=O)c(C(=O)O)cn3C2CC2)CC1
Ratio IC50 (A549 [10]): 2
Ratio IC50 (U373 MG): 2
IC50 (MCF7 [11]): 13 µM
IC50 (A549 [12]): 18 µM
Ratio IC50 (PC-3 [13]): 2
MTD at 672 h [14]: > 80 mg/kg
IC50 [15]: 35 µM
remaining at 144 h [16]: > 99%
Ratio IC50 (LoVo [17]): 2
IC50 (PC-3 [18]): 26 µM
Ratio IC50 (MCF7 [19]): 2
IC50 (LoVo [20]): 40 µM

SMILES: O=C(O)c1cn(C2CC2)c2cc(N3CCNCC3)c(F)cc2c1=O [CIPROFLOXACIN]
IC50 (NCI-H460 [21]): 60 µM
Activity [22]: 104 µM
IC50 (A-431): 135 µM
IC50 (MC3T3-E1): 120 µM
IC50 (MCF7 [11]): 476 µM
IC50 (A549 [12]): 280 µM
IC50 (SW480): 128 µM
IC50 (EJ): 202 µM
Activity (NCI-H460 [23]): 35%
IC50 (MCF7 [24]): 199 µM
MTD at 672 h [14]: > 80 mg/kg
IC50 (MCF7 [25]): 76 µM
IC50 [15]: 96 µM
IC50 (SK-MEL): 196 µM
IC50 (V79): > 1000 µM
IC50 (K562): > 150 µM
IC50 (KB): 160 µM
IC50 [26]: > 1000 µM
IC50 (PC-3 [18]): 143 µM
IC50 (HeLa [27]): 270 µM
IC50 (MG-63): 480 µM
IC50 (LoVo [20]): 89 µM
IC50 (HeLa [28]): 800 µM

SMILES: N[C@H]1CCN(c2c(F)cc3c(=O)c(C(=O)O)cn4c3c2Oc2c-4ccc3ccccc23)C1
IC50 (B16): 0.2 µM
Activity [2]: 0.5 µM
IC50 [29]: 0.08 µM
IC50 (DU-145): 0.06 µM
IC50 (HT-29 [7]): 0.05 µM
IC50 (NCI-H226): 0.03 µM
Activity [9]: 10 µM

SMILES: O=C(O)c1cn(C2CC2)c2cc(N3CCN(C(=O)CCl)CC3)c(F)cc2c1=O
Ratio IC50 (A549 [10]): 5
Ratio IC50 (U373 MG): 5
IC50 (MCF7 [11]): 23 µM
IC50 (A549 [12]): 10 µM
Ratio IC50 (PC-3 [13]): 5
MTD at 672 h [14]: > 80 mg/kg
IC50 [15]: 4 µM
remaining at 144 h [16]: > 99%
Ratio IC50 (LoVo [17]): 5
IC50 (PC-3 [18]): 8 µM
Ratio IC50 (MCF7 [19]): 5
IC50 (LoVo [20]): 17 µM

Now from value to molecule, other results behind:

IC50 (MCF7 [6]): 1 µM
IC50 (G-quadruplex DNA): 0.7 µM
SMILES: N[C@H]1CCN(c2c(F)cc3c(=O)c(C(=O)O)cn4c3c2Oc2c-4ccc3c2ccc2ccccc23)C1
IC50 [1]: 0.7 µM

IC50 (MCF7 [6]): 0.5 µM
IC50 (G-quadruplex DNA): 0.06 µM
SMILES: N[C@@H]1CCN(c2c(F)cc3c(=O)c(C(=O)O)cn4c3c2Oc2c-4ccc3c2ccc2ccccc23)C1
IC50 [1]: 0.3 µM

Activity [2]: 0.2 µM
IC50 (HT-29 [7]): 0.03 µM
IC50 (NCI-H226): 0.01 µM
Activity [9]: 3 µM
SMILES: N[C@@H]1CCN(c2c(F)cc3c(=O)c(C(=O)O)cn4c3c2Oc2c-4ccc3ccccc23)C1
IC50 [29]: 0.005 µM
